Measured values from ChEMBL document CHEMBL1132418, “Structure-immunosuppressive activity relationships of new analogues of 15-deoxyspergualin. 1. Structural modifications of the hydroxyglycine moiety” (1999).

Legend:
Assay type in all cases: functional
Mus musculus [1] = test: In vivo immunosuppressive activity in mouse GVHD (graft-versus-host disease) model and the mean survival days evaluated (dose of 3 mg/kg)
Summary of the method: (§1)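 Mouse GVHD model. Compounds were dissolved in aqueous solution and given i.p. on days 1 to 10 (day 6 omitted), first at 3 mg/kg/day and then at 1 mg/kg/day. Survival was followed to day 60 after cell injection and reported as mean survival in days ± deviation.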

Mus musculus [2] = test: In vivo immunosuppressive activity at a dose of 1 mg/kg in mouse GVHD (graft-versus-host disease) model and the mean survival days evaluated.; summary of the method: as §1
Rattus norvegicus [3] = test: Compound (6 mg/kg) is evaluated for prevention of graft rejection after heart allotransplantation in the Dark Agouti to Lewis rat combination.
Summary of the method: (§2)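 Dark Agouti donor hearts transplanted into Lewis rat recipients (fully histoincompatible; high-responder recipient). Compounds given daily i.p. at 6 mg/kg/day for 10 days, starting 1 day after surgery. Graft survival recorded for each animal in days and reported as mean ± SD, with a statistical comparison against controls.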

Rattus norvegicus [4] = organism: Rattus norvegicus; test: Compound is evaluated for prevention of graft rejection after heart allotransplantation in the dark agouti Lewis rat combination.; summary of the method: as §2

| SMILES | Mean survival (Mus musculus [1]) [days] | further results |
| --- | --- | --- |
| NCCCNCCCCC(=O)NCC(=O)NCCCCCCN=C(N)N | 22 |  |
| CC(C(=O)NCCCCCCN=C(N)N)C(=O)NCCCCNCCCN (configuration not stated) | 16 |  |
| NCCCNCCCCNC(=O)SCC(=O)NCCCCCCN=C(N)N | 17 |  |
| COC(C(=O)NCCCCCCN=C(N)N)C(=O)NCCCCNCCCN (configuration not stated) | 55 | Mean survival (Mus musculus [2]): 27 days |
| NCCCNCCCCNC(=O)COC(=O)NCCCCCCN=C(N)N | 13 |  |
| NCCCNCCCCNC(=O)C(=O)NCCCCCCN=C(N)N | 34 | Mean survival (Mus musculus [2]): 53 days; Mean survival (Rattus norvegicus [3]): 12 days |
| NCCCNCCCCCC(=O)NCC(=O)NCCCCCCN=C(N)N | 18 |  |
| CC(=O)NC(C(=O)NCCCCCCN=C(N)N)C(=O)NCCCCNCCCN (configuration not stated) | 16 |  |
| NCCCNCCCCNC(=O)OCCC(=O)NCCCCCCN=C(N)N | 13 |  |
| CC(C)(C(=O)NCCCCCCN=C(N)N)C(=O)NCCCCNCCCN | 15 |  |
| NCCCNCCCCNC(=O)/C=C\C(=O)NCCCCCCN=C(N)N | 17 |  |
| NCCCNCCCCNC(=O)C(Cc1ccccc1)C(=O)NCCCCCCN=C(N)N (configuration not stated) | 16 |  |
| CN(CC(=O)NCCCCCCN=C(N)N)C(=O)NCCCCNCCCN | 17 |  |
| NCCCNCCCCNC(=O)C(F)C(=O)NCCCCCCN=C(N)N (configuration not stated) | 60 | Mean survival (Mus musculus [2]): 18 days |
| NCCCNCCCCNC(=O)NCC(=O)NCCCCCCN=C(N)N | 48 | Mean survival (Mus musculus [2]): 42 days; Mean survival (Rattus norvegicus [4]): 12 days |
| NCCCNCCCCNC(=O)NCCC(=O)NCCCCCCN=C(N)N | 15 |  |
| CCC(C(=O)NCCCCCCN=C(N)N)C(=O)NCCCCNCCCN (configuration not stated) | 19 |  |
| CN(CCCCNCCCN)C(=O)CC(=O)NCCCCCCN=C(N)N | 12 |  |
| NCCCNCCCCNC(=O)C(O)CC(=O)NCCCCCCN=C(N)N (configuration not stated) | 15 |  |
| NCCCNCCCCNC(=O)CNC(=O)NCCCCCCN=C(N)N | 24 |  |
| CN(CCCCNCCCN)C(=O)OCC(=O)NCCCCCCN=C(N)N | 15 |  |

| SMILES | Mean survival (Mus musculus [1]) [days] | further results |
| --- | --- | --- |
| CN(CCCCCCN=C(N)N)C(=O)CC(=O)NCCCCNCCCN | 14 |  |
| NCCCNCCCCNC(=O)OCCNCCCCCCN=C(N)N | 34 |  |
| NCCCNCCCCNC(=O)C(N)C(=O)NCCCCCCN=C(N)N (configuration not stated) | 16 |  |
| N=C(N)NCCCCCCC(=O)NC(O)C(=O)NCCCCNCCCN (configuration not stated) [GUSPERIMUS] | 57 | Mean survival (Mus musculus [2]): 38 days; Mean survival (Rattus norvegicus [3]): 38 days |
| NCCCNCCCCOC(=O)NCNC(=O)CCCCCCN=C(N)N | 58 | Mean survival (Mus musculus [2]): 32 days |
| NCCCNCCCCNC(=O)CC(=O)NCCCCCCN=C(N)N | 52 | Mean survival (Mus musculus [2]): 53 days; Mean survival (Rattus norvegicus [3]): 9 days |
| NCCCNCCCCNCCC(=O)NCCCCCCN=C(N)N | 13 |  |
| COC(OC)(C(=O)NCCCCCCN=C(N)N)C(=O)NCCCCNCCCN | 12 |  |
| NCCCNCCCCNC(=O)CCCC(=O)NCCCCCCN=C(N)N | 15 |  |
| NCCCNCCCCNC(=O)C(O)C(=O)NCCCCCCN=C(N)N (configuration not stated) | 53 | Mean survival (Mus musculus [2]): 12 days; Mean survival (Rattus norvegicus [3]): 33 days |
| NCCCNCCCCNC(=O)CCCCCCCCCN=C(N)N | 16 |  |
| NCCCNCCCCNC(=O)/C=C/C(=O)NCCCCCCN=C(N)N | 17 |  |
| NCCCNCCCCNS(=O)(=O)CC(=O)NCCCCCCN=C(N)N | 15 |  |
| NCCCNCCCCNC(=O)C(OCc1ccccc1)C(=O)NCCCCCCN=C(N)N (configuration not stated) | 14 |  |
| N=C(N)NCCCCCCNC(=O)COC(=O)NCCCCNCCCN [TRESPERIMUS] | 58 | Mean survival (Mus musculus [2]): 46 days; Mean survival (Rattus norvegicus [3]): 54 days |
| NCCCNCCCCNC(=O)CCC(=O)NCCCCCCN=C(N)N | 16 |  |
| CN(CCCCCCN=C(N)N)C(=O)COC(=O)NCCCCNCCCN | 14 |  |
| NCCCNCCCCNC(=O)C(CO)(CO)C(=O)NCCCCCCN=C(N)N | 17 |  |
| NCCCNCCCCOC(=O)NCC(=O)NCCCCCCN=C(N)N | 48 | Mean survival (Mus musculus [2]): 55 days |
| NCCCNCCCCNC(=O)C(C(=O)NCCCCCCN=C(N)N)c1ccccc1 (configuration not stated) | 19 |  |
